Assay results published in ChEMBL document CHEMBL1147391, “Isolation of echinocystic acid-3-O-sulfate, a new triterpene, from Tetrapleura tetraptera, and evaluation of the mutagenic potential of molluscicidal extracts and isolates” (J Nat Prod, 1993).
Active and inactive are the calls of the source. The rule behind the calls is not given here.

How the values were obtained:
[1] = test system: Salmonella typhimurium; assay: Bactericidal activity against Salmonella Typhimurium […] assessed as survival at 50 mg/ml after 48 to 60 hrs in presence of rat S9 liver homogenate; format: functional, organism-based; conditions: Salmonella enterica subsp. enterica serovar Typhimurium, Liver S9 fraction
Summary of the method: (§1)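 TM677 (pKM101) forward mutation assay run with a 9000×g liver supernatant (S-9) from Aroclor 1254-pretreated rats. Test substance was added in DMSO and incubated 2 h at 37°, then quenched with PBS. Cells were pelleted, diluted and plated in triplicate without 8-azaguanine, and colonies counted after 48–60 h at 37°. Survival was dilution-corrected and taken relative to a DMSO solvent control.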

[2] = test system: Salmonella typhimurium; assay: Bactericidal activity against Salmonella Typhimurium […] assessed as survival at 0.58 mg/ml after 48 to 60 hrs in absence of rat S9 liver homogenate; format: functional, organism-based; conditions: Salmonella enterica subsp. enterica serovar Typhimurium
Summary of the method: (§2)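 Forward mutation assay in S. typhimurium TM677 carrying plasmid pKM101, without S-9. Bacteria were mixed with MEM, test substance added in DMSO, and incubated 2 h at 37°. The mix was quenched with PBS, pelleted, diluted and plated in triplicate without 8-azaguanine. Colonies were counted after 48–60 h at 37°. Survival was dilution-corrected and taken relative to a DMSO-only control.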

[3] = test system: Salmonella typhimurium; assay: Bactericidal activity against Salmonella Typhimurium […] assessed as survival at 0.5 mg/ml after 48 to 60 hrs in presence of rat S9 liver homogenate; format: functional, organism-based; conditions: Salmonella enterica subsp. enterica serovar Typhimurium, Liver S9 fraction; summary of the method: as §1
[4] = test system: Salmonella typhimurium; assay: Bactericidal activity against Salmonella Typhimurium […] assessed as survival at 5 mg/ml after 48 to 60 hrs in presence of rat S9 liver homogenate relative to control; format: functional, organism-based; conditions: Salmonella enterica subsp. enterica serovar Typhimurium, Liver S9 fraction
Summary of the method: (§3)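 TM677 (pKM101) exposed to test substance in DMSO with or without S-9 from livers of Aroclor 1254-pretreated rats, 2 h at 37°, quenched with PBS, centrifuged, diluted and plated in triplicate without 8-azaguanine. Colonies scored after 48–60 h at 37°. Survival is expressed relative to a DMSO-only control after correction for dilution.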

[5] = test system: Biomphalaria glabrata; assay: Molluscicidal activity against Biomphalaria glabrata assessed as mortality at 20 ppm after 24 hrs; format: functional
Summary of the method: (§4)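 Lab-bred B. glabrata (about 12 mm shell diameter), five snails per test, tested in duplicate at 21–22°. Samples dissolved in MeOH and diluted in dechlorinated tap water, final MeOH ≤1% v/v. Snails immersed 24 h, rinsed, then held 24 h in clean water. Death means no heartbeat under a dissecting microscope. Negative control was 1% MeOH.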

[6] = test system: Salmonella typhimurium; assay: Bactericidal activity against Salmonella Typhimurium […] assessed as survival at 0.058 mg/ml after 48 to 60 hrs in absence of rat S9 liver homogenate; format: functional, organism-based; conditions: Salmonella enterica subsp. enterica serovar Typhimurium; summary of the method: as §2
[7] = test system: Salmonella typhimurium; assay: Bactericidal activity against Salmonella Typhimurium […] assessed as survival at 5.8 mg/ml after 48 to 60 hrs in absence of rat S9 liver homogenate; format: functional, organism-based; conditions: Salmonella enterica subsp. enterica serovar Typhimurium; summary of the method: as §2
[8] = test system: Salmonella typhimurium; assay: Forward mutagenic activity in Salmonella Typhimurium […] assessed as mutant fraction at 0.625 mg/ml after 2 hrs in presence of rat S9 liver homogenate; format: toxicity, organism-based; conditions: salmonella enterica subsp. enterica serovar typhimurium
Summary of the method: (§5)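 Forward mutation assay in S. typhimurium TM677 carrying pKM101, with or without Aroclor 1254-induced rat liver S-9 (9000×g). Substance in DMSO incubated with bacteria 2 h at 37°, quenched with PBS and plated in triplicate with and without 8-azaguanine, then grown 48–60 h at 37°. Mutant fraction is the mean 8-azaguanine-resistant colony count over the mean count without 8-azaguanine, corrected for dilution.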

[9] = test system: Biomphalaria glabrata; assay: Molluscicidal activity against Biomphalaria glabrata assessed as mortality at 1.25 ppm after 24 hrs; format: functional; summary of the method: as §4
[10] = test system: Salmonella typhimurium; assay: Forward mutagenic activity in Salmonella Typhimurium […] assessed as mutant fraction at 0.625 mg/ml after 2 hrs in absence of rat S9 liver homogenate; format: toxicity, organism-based; conditions: salmonella enterica subsp. enterica serovar typhimurium; summary of the method: as §5
[11] = test system: Salmonella typhimurium; assay: Forward mutagenic activity in Salmonella Typhimurium […] assessed as mutant fraction at 5 mg/ml after 2 hrs in absence of rat S9 liver homogenate; format: toxicity, organism-based; conditions: salmonella enterica subsp. enterica serovar typhimurium; summary of the method: as §5
[12] = test system: Salmonella typhimurium; assay: Bactericidal activity against Salmonella Typhimurium […] assessed as survival at 1.25 mg/ml after 48 to 60 hrs in absence of rat S9 liver homogenate relative to control; format: functional, organism-based; conditions: Salmonella enterica subsp. enterica serovar Typhimurium; summary of the method: as §3
[13] = test system: Salmonella typhimurium; assay: Forward mutagenic activity in Salmonella Typhimurium […] assessed as mutant fraction at 0.3125 mg/ml after 2 hrs in presence of rat S9 liver homogenate; format: toxicity, organism-based; conditions: salmonella enterica subsp. enterica serovar typhimurium; summary of the method: as §5
[14] = test system: Salmonella typhimurium; assay: Forward mutagenic activity in Salmonella Typhimurium […] assessed as mutant fraction at 2.5 mg/ml after 2 hrs in absence of rat S9 liver homogenate; format: toxicity, organism-based; conditions: salmonella enterica subsp. enterica serovar typhimurium; summary of the method: as §5
[15] = test system: Salmonella typhimurium; assay: Forward mutagenic activity in Salmonella Typhimurium […] assessed as mutant fraction at 2.5 mg/ml after 2 hrs in presence of rat S9 liver homogenate; format: toxicity, organism-based; conditions: salmonella enterica subsp. enterica serovar typhimurium; summary of the method: as §5
[16] = test system: Salmonella typhimurium; assay: Bactericidal activity against Salmonella Typhimurium […] assessed as survival at 1.25 mg/ml after 48 to 60 hrs in presence of rat S9 liver homogenate relative to control; format: functional, organism-based; conditions: Salmonella enterica subsp. enterica serovar Typhimurium, Liver S9 fraction; summary of the method: as §3
[17] = test system: Salmonella typhimurium; assay: Bactericidal activity against Salmonella Typhimurium […] assessed as survival at 0.3125 mg/ml after 48 to 60 hrs in presence of rat S9 liver homogenate relative to control; format: functional, organism-based; conditions: Salmonella enterica subsp. enterica serovar Typhimurium, Liver S9 fraction; summary of the method: as §3
[18] = test system: Salmonella typhimurium; assay: Bactericidal activity against Salmonella Typhimurium […] assessed as survival at 0.625 mg/ml after 48 to 60 hrs in presence of rat S9 liver homogenate relative to control; format: functional, organism-based; conditions: Salmonella enterica subsp. enterica serovar Typhimurium, Liver S9 fraction; summary of the method: as §3
[19] = test system: Salmonella typhimurium; assay: Bactericidal activity against Salmonella Typhimurium […] assessed as survival at 0.3125 mg/ml after 48 to 60 hrs in absence of rat S9 liver homogenate relative to control; format: functional, organism-based; conditions: Salmonella enterica subsp. enterica serovar Typhimurium; summary of the method: as §3
[20] = test system: Salmonella typhimurium; assay: Bactericidal activity against Salmonella Typhimurium […] assessed as survival at 2.5 mg/ml after 48 to 60 hrs in absence of rat S9 liver homogenate relative to control; format: functional, organism-based; conditions: Salmonella enterica subsp. enterica serovar Typhimurium; summary of the method: as §3
[21] = test system: Salmonella typhimurium; assay: Bactericidal activity against Salmonella Typhimurium […] assessed as survival at 5 mg/ml after 48 to 60 hrs in absence of rat S9 liver homogenate relative to control; format: functional, organism-based; conditions: Salmonella enterica subsp. enterica serovar Typhimurium; summary of the method: as §3
[22] = test system: Salmonella typhimurium; assay: Forward mutagenic activity in Salmonella Typhimurium […] assessed as mutant fraction at 0.3125 mg/ml after 2 hrs in absence of rat S9 liver homogenate; format: toxicity, organism-based; conditions: salmonella enterica subsp. enterica serovar typhimurium; summary of the method: as §5
[23] = test system: Salmonella typhimurium; assay: Bactericidal activity against Salmonella Typhimurium […] assessed as survival at 2.5 mg/ml after 48 to 60 hrs in presence of rat S9 liver homogenate relative to control; format: functional, organism-based; conditions: Salmonella enterica subsp. enterica serovar Typhimurium, Liver S9 fraction; summary of the method: as §3
[24] = test system: Salmonella typhimurium; assay: Forward mutagenic activity in Salmonella Typhimurium […] assessed as mutant fraction at 1.25 mg/ml after 2 hrs in absence of rat S9 liver homogenate; format: toxicity, organism-based; conditions: salmonella enterica subsp. enterica serovar typhimurium; summary of the method: as §5
[25] = test system: Salmonella typhimurium; assay: Bactericidal activity against Salmonella Typhimurium […] assessed as survival at 0.625 mg/ml after 48 to 60 hrs in absence of rat S9 liver homogenate relative to control; format: functional, organism-based; conditions: Salmonella enterica subsp. enterica serovar Typhimurium; summary of the method: as §3
[26] = test system: Salmonella typhimurium; assay: Forward mutagenic activity in Salmonella Typhimurium […] assessed as mutant fraction at 5 mg/ml after 2 hrs in presence of rat S9 liver homogenate; format: toxicity, organism-based; conditions: salmonella enterica subsp. enterica serovar typhimurium; summary of the method: as §5
[27] = test system: Salmonella typhimurium; assay: Forward mutagenic activity in Salmonella Typhimurium […] assessed as mutant fraction at 1.25 mg/ml after 2 hrs in presence of rat S9 liver homogenate; format: toxicity, organism-based; conditions: salmonella enterica subsp. enterica serovar typhimurium; summary of the method: as §5
[28] = test system: Biomphalaria glabrata; assay: Molluscicidal activity against Biomphalaria glabrata assessed as mortality at 15 ppm after 24 hrs; format: functional; summary of the method: as §4

Structure (SMILES) | Activity [4] | Activity [5] | Activity [8] | Activity [10] | Activity [11] | Activity [12] | Activity [13] | Activity [14] | Activity [15] | Activity [16] | Activity [17] | Activity [18] | Activity [19] | Activity [20] | Activity [21] | Activity [22] | Activity [23] | Activity [24] | Activity [25] | Activity [26] | also measured
CC1(C)CC[C@]2(C(=O)O)[C@H](O)C[C@]3(C)C(=CC[C@@H]4[C@@]5(C)CC[C@H](OS(=O)(=O)O)C(C)(C)[C@@H]5CC[C@]43C)[C@H]2C1 | inactive | Non-toxic |  |  |  |  |  |  |  |  |  |  |  |  |  |  |  |  |  |  | Activity [1]: inactive; Activity [2]: inactive; Activity [3]: inactive; Activity [6]: inactive; Activity [7]: inactive
CC(=O)N[C@H]1[C@H](O[C@H]2CC[C@]3(C)[C@H]4CC=C5[C@H]6CC(C)(C)CC[C@]6(C(=O)O)CC[C@@]5(C)[C@]4(C)CC[C@H]3C2(C)C)O[C@H](CO)[C@@H](O)[C@@H]1O [ARIDANIN] | 100% |  | 2.9 | 5.6 | 4.2 | 100% | 2.5 | 3.3 | 2.8 | 100% | 100% | 100% | 89% | 100% | 100% | 4.5 | 100% | 4.1 | 98% | 4 | Activity [9]: 100%; Activity [27]: 3.2
CC(=O)N[C@H]1[C@H](O[C@H]2CC[C@]3(C)[C@H]4CC=C5[C@H]6CC(C)(C)CC[C@]6(C(=O)O)[C@H](O)C[C@@]5(C)[C@]4(C)CC[C@H]3C2(C)C)O[C@H](CO)[C@@H](O)[C@@H]1O | 100% |  | 3.1 | 5.4 | 4.7 | 100% | 3.2 | 4.7 | 2.9 | 200% | 100% | 100% | 100% | 100% | 100% | 4.9 | 100% | 5.4 | 100% | 4.6 | Activity [28]: 100%; Activity [27]: 2.6
CC(=O)N[C@H]1[C@H](O[C@H]2CC[C@]3(C)[C@H]4CC=C5[C@H]6CC(C)(C)CC[C@]6(C(=O)O)CC[C@@]5(C)[C@]4(C)CC[C@H]3C2(C)C)O[C@H](CO[C@@H]2O[C@H](CO)[C@@H](O)[C@H](O)[C@H]2O)[C@@H](O)[C@@H]1O |  | 100% |  | 4.2 | 5 | 100% |  | 3.1 |  |  |  |  | 100% | 100% | 100% | 4.1 |  | 4 | 100% |  | 
